Test results from PubChem BioAssay AID624315 (Broad Institute, 2012).
Where “and” joins values, the source holds several entries; their conditions need not be identical. Equal values may be shown once. Calls of active or inactive are those of the source.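 The calls were made as follows: active = compounds lowering cell ATP signal whose fitted IC50 is at or below twice the top valid tested dose; inconclusive = flat fit with 30 to 70% inhibition, or poor fit; inactive = the rest.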

test system: SK-MEL-5 melanoma viability, CellTiter-Glo ATP, 24 h; assay: SK-MEL-5 parental cell viability reduction, dose response, orthogonal assay for MITF inhibitor project, CellTiter-Glo luminescence, dry powder samples, set 3 (AID 624315); settings: not given
Procedure, shortened: (§1)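 System: SK-MEL-5 human melanoma cells, parental non-reporter line; medium: phenol red-free medium; dosing: multiple compound concentrations delivered by pin transfer; incubation: 24 h treatment at 37 °C, 5 min RT before reading; detection: CellTiter-Glo luminescence measuring cellular ATP content; read-out basis: viability from ATP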

| Compound | IC50 |
| --- | --- |
| COc1cccc(-c2cc(C(=O)NC3=C(Cl)C(=O)c4ccccc4C3=O)ccc2OC)c1 | 34 µM |
| CCN(CC)CCCNC1=C(N(C)C(C)=O)C(=O)c2ccccc2C1=O | 5.52 µM |
| CCN1CCN(C2=C(NC(=O)c3ccccc3)C(=O)c3ccccc3C2=O)CC1 | 8.63 µM |
| COc1ccc(C(=O)NC2=C(c3ccc(OC(F)(F)F)cc3)C(=O)c3ccccc3C2=O)cc1 | > 70 µM (inactive) |
| O=C(NC1=C(N2CCN(c3ccccc3)CC2)C(=O)c2ccccc2C1=O)c1ccccc1 | > 70 µM (inactive) |
| CC(=O)NC1=C(c2cccc(Cl)c2)C(=O)c2ccccc2C1=O | 14 µM |
| O=C1C(Nc2ccccc2)=C(N2CCOCC2)C(=O)c2ccccc21 | 27 µM |
| O=C1C(Nc2ccccc2)=C(NS(=O)(=O)c2ccccc2[N+](=O)[O-])C(=O)c2ccccc21 | > 70 µM (inactive) |
| C[C@@H](NC1=C(Nc2ccccc2)C(=O)c2ccccc2C1=O)c1ccccc1 | > 70 µM (inactive) |
| C=CCNC1=C(NCCCN(CC)CC)C(=O)c2ccccc2C1=O | 15.6 µM |
| COc1ccc(C2=C(NC(=O)c3ccc(OC)cc3-c3cccc(OC)c3)C(=O)c3ccccc3C2=O)cc1 | > 70 µM (inactive) |
| O=C1C=C(Nc2ccccc2)C(=O)c2ccccc21 | 5.05 µM |
| O=C1C(NS(=O)(=O)c2cccs2)=C(N2CCCCC2)C(=O)c2ccccc21 | > 70 µM (inactive) |
| COc1ccc(S(=O)(=O)N(C(C)=O)c2ccc(OC(C)=O)c3ccccc23)cc1[N+](=O)[O-] | 31.6 µM |
| C=CCNC1=C(Cl)C(=O)c2ccccc2C1=O | 9.72 µM and 12.1 µM |
| CCN1CCN(C2=C(N(C)C(C)=O)C(=O)c3ccccc3C2=O)CC1 | 6.41 µM |
| O=C(NC1=C(c2ccccc2)C(=O)c2ccccc2C1=O)c1ccc(Br)cc1 | > 70 µM (inactive) |
| C=CCNC1=C(N2CCN(CC)CC2)C(=O)c2ccccc2C1=O | 17.9 µM |
| O=C1C(NS(=O)(=O)c2ccc(Br)s2)=C(N2CCSCC2)C(=O)c2ccccc21 | > 70 µM (inactive) |
| O=C(NC1=C(N2CCOCC2)C(=O)c2ccccc2C1=O)c1ccccc1 | 20.1 µM |
| CN1CCN(C2=C(Nc3ccccc3)C(=O)c3ccccc3C2=O)CC1 | 23.4 µM |
| COc1ccc(C2=C(NC(=O)c3ccccc3OC)C(=O)c3ccccc3C2=O)cc1 | > 70 µM (inactive) |
| COc1ccc(C2=C(NC(=O)c3ccc4ccccc4c3)C(=O)c3ccccc3C2=O)cc1 | > 70 µM (inactive) |
| COC1=C(NS(=O)(=O)c2ccccc2)C(=O)c2ccccc2C1=O | 21.7 µM |

| Compound | IC50 |
| --- | --- |
| O=C1C(NS(=O)(=O)c2ccc(Br)cc2)=C(N2CCOCC2)C(=O)c2ccccc21 | 35.4 µM |
| C=CCNC1=C(NS(=O)(=O)c2ccc(Br)cc2)C(=O)c2ccccc2C1=O | 29.9 µM |
| NC1=C(NC(=O)c2ccccc2)C(=O)c2ccccc2C1=O | 19.8 µM |
| CC1CCN(CC(CS(=O)(=O)c2ccc([N+](=O)[O-])cc2)N2CCC(C)CC2)CC1 (stereo not drawn) | > 70 µM (inactive) |
| O=C1C(Nc2ccccc2)=C(N2CCN(c3ccccc3)CC2)C(=O)c2ccccc21 | > 70 µM (inactive) |
| O=C(NC1=C(c2ccc(OC(F)(F)F)cc2)C(=O)c2ccccc2C1=O)c1ccc(Br)cc1 | > 70 µM (inactive) |
| COc1ccc(C2=C(NC(=O)c3ccc(Cl)cc3)C(=O)c3ccccc3C2=O)cc1 | 34.6 µM |
| CCN1c2ccccc2NC2N=C(OC)C(c3ccccc3)C21 (stereo not drawn) | 23.9 µM |
| CCN(CC)CCCNC1=C(Nc2ccccc2)C(=O)c2ccccc2C1=O | 34 µM |
| O=C(NC1=C(N2CCSCC2)C(=O)c2ccccc2C1=O)c1ccccc1 | 29.9 µM |
| C=CCNC1=C(N2CCSCC2)C(=O)c2ccccc2C1=O | 10.9 µM |
| NC1=CC(=O)c2ccccc2C1=O | 12.4 µM |
| CN1CCN(C2=C(NC(=O)c3ccc(Br)cc3)C(=O)c3ccccc3C2=O)CC1 | 6.69 µM |
| COc1cccc(C2=C(NC(=O)c3ccccc3)C(=O)c3ccccc3C2=O)c1 | 22.5 µM |
| COc1ccc(C2=C(NC(=O)c3cccc(OC)c3)C(=O)c3ccccc3C2=O)cc1 | 29 µM |
| CC(=O)N(C)C1=C(N2CCOCC2)C(=O)c2ccccc2C1=O | 10.1 µM |
| O=C1C(NS(=O)(=O)c2ccc(Br)cc2)=C(c2ccc(OC(F)(F)F)cc2)C(=O)c2ccccc21 | > 70 µM (inactive) |
| CN1CCN(C2=C(NC(=O)c3ccccc3)C(=O)c3ccccc3C2=O)CC1 | 9.27 µM |
| CCN1CCN(C2=C(Nc3ccccc3)C(=O)c3ccccc3C2=O)CC1 | 28.1 µM |
| O=C1C(NS(=O)(=O)c2ccc(Br)cc2)=C(c2ccccc2)C(=O)c2ccccc21 | > 70 µM (inactive) |
| CC(=O)N(C)C1=C(N2CCN(C)CC2)C(=O)c2ccccc2C1=O | 4.63 µM |
| CN1CCN(C2=C(NS(=O)(=O)c3ccccc3)C(=O)c3ccccc3C2=O)CC1 | 18.2 µM |
| CCN1CCN(C2=C(NC(=O)c3ccc(Br)cc3)C(=O)c3ccccc3C2=O)CC1 | 8.82 µM |
| COc1ccc(C2=C(NC(=O)c3ccccc3Cl)C(=O)c3ccccc3C2=O)cc1 | 17.6 µM |

| Compound | IC50 |
| --- | --- |
| CN1CCN(C2=C(NS(=O)(=O)c3ccc(Br)s3)C(=O)c3ccccc3C2=O)CC1 | 30 µM |
| C=CCNC1=C(N(C)C(C)=O)C(=O)c2ccccc2C1=O | 0.79 µM |
| COc1ccc(C2=C(NC(=O)c3cccc(Cl)c3)C(=O)c3ccccc3C2=O)cc1 | 27.7 µM |
| C=C1C(=O)OC2C1CC/C(C)=C\CCC1(C)OC21 (stereo not drawn) | > 47 µM (inactive) |
| O=C(NC1=C(c2ccc(Oc3ccccc3)cc2)C(=O)c2ccccc2C1=O)c1ccccc1 | > 70 µM (inactive) |
| CC(=O)N(C)C1=C(N2CCCCC2)C(=O)c2ccccc2C1=O | 4.42 µM |
| Cc1ccc(C(=O)NC2=C(c3ccccc3)C(=O)c3ccccc3C2=O)o1 | 23.6 µM |
| C=CCNC1=C(N2CCCCC2)C(=O)c2ccccc2C1=O | 5.3 µM |
| COc1ccc(C2=C(NC(C)=O)C(=O)c3ccccc3C2=O)cc1 | 13.9 µM |
| C=CCNC1=C(N2CCN(C)CC2)C(=O)c2ccccc2C1=O | 25.3 µM |
| CN1CCN(C2=C(NS(=O)(=O)c3ccc(Br)cc3)C(=O)c3ccccc3C2=O)CC1 | > 70 µM (inactive) |
| O=C(NC1=C(c2ccccc2)C(=O)c2ccccc2C1=O)c1ccco1 | 25.7 µM |
| O=C(NC1=C(N2CCOCC2)C(=O)c2ccccc2C1=O)c1ccc(Br)cc1 | 32 µM |
| CC(=O)NC1=C(c2ccccc2)C(=O)c2ccccc2C1=O | 18.3 µM |
| O=C(NC1=C(c2ccccc2)C(=O)c2ccccc2C1=O)c1ccccc1 | 26.1 µM |
| CC(=O)NC1=C(c2ccc(Cl)cc2)C(=O)c2ccccc2C1=O | 13.4 µM |
| O=C1C(Nc2ccccc2)=C(N2CCCCC2)C(=O)c2ccccc21 | 18.1 µM |
| Cc1nc2ccccc2n1/N=C/c1ccc([N+](=O)[O-])s1 | 20.1 µM |
| O=C(NC1=C(Cl)C(=O)c2ccccc2C1=O)c1ccccc1 | 9.1 µM |
| C=CCNC1=C(NCCN(CC)CC)C(=O)c2ccccc2C1=O | 14 µM |
| COc1ccc(C(=O)NC2=C(c3ccc(OC)cc3)C(=O)c3ccccc3C2=O)cc1 | 15.6 µM |
| C=CCNC1=C(N2CCOCC2)C(=O)c2ccccc2C1=O | 11 µM |
| CN1CCN(C2=C(NS(=O)(=O)c3cccs3)C(=O)c3ccccc3C2=O)CC1 | > 70 µM (inactive) |
| CC(=O)NC1=C(c2ccc3c(c2)oc2ccccc23)C(=O)c2ccccc2C1=O | 25.3 µM |

test system: not listed separately; assay: as above; settings: SK-MEL-5 melanoma viability, CellTiter-Glo ATP, 24 h; at 35 µM (top of the series)
Procedure, shortened: as §1

| Compound | activity change, negative = inhibition |
| --- | --- |
| C=CCNC1=C(NCC=C)C(=O)c2ccccc2C1=O | -5.12% (inactive) |
